Source: ChEMBL document CHEMBL4270576, “Discovery of a benzenesulfonamide-based dual inhibitor of microsomal prostaglandin E2 synthase-1 and 5-lipoxygenase that favorably modulates lipid mediator biosynthesis in inflammation” (Eur J Med Chem, 2018)
Activity calls are given as the source filed them. The rule behind the calls is not given here.

Key:
Prostaglandin E synthase = target: T1, Prostaglandin E synthase (Homo sapiens, UniProt O14684); test: Inhibition of mPGES-1 isolated from microsomes of interleukin-1 beta-stimulated human A549 cells using PGH2 as substrate preincubated for 15 mins followed by substrate addition measured after 1 min by RP-HPLC analysis
T1 sequence (O14684 whole entry): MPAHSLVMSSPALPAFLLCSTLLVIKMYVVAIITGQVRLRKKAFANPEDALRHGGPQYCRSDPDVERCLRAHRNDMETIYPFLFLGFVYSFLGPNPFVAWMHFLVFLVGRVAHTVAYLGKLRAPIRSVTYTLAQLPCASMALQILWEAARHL
Procedure, shortened: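 Microsomes from A549 cells treated with IL-1β (1 ng/ml, 72 h), diluted in 0.1 M potassium phosphate pH 7.4 with 2.5 mM glutathione. Pre-incubated 15 min with compound or DMSO, then 20 µM PGH2 (final) for 1 min at 4 °C. IC50 from 4-5 concentrations.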

Mus musculus [1] = test: Antiinflammatory activity in zymosan induced CD-1 mouse model of inflammation assessed as reduction in LTB4 levels in air pouch at 10 mg/kg, ip preincubated for 30 mins followed by zymosan challenge and measured after 4 hrs by ELISA; assay type: functional, organism-based
Procedure, shortened: (§1)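 Air pouch formed by s.c. injection of 2.5 mL sterile air in CD-1 mice; on day 6, 10 mg/kg i.p. (2% DMSO/saline) given 30 min before 1 ml 1% w/v zymosan into the pouch. After 4 h, exudate collected with 1 ml saline and centrifuged; leukocytes counted in Burker chamber; LTB4 in supernatant by ELISA (ng/mL). n=6 mice per group.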

Mus musculus [2] = test: Antiinflammatory activity in CD-1 mouse assessed as reduction in zymosan-induced LTC4 formation in peritoneal cavity at 10 mg/kg, ip preincubated for 30 mins followed by zymosan addition measured after 30 mins by ELISA; assay type: functional, organism-based
Procedure, shortened: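 CD-1 male mice (6-8 weeks), n=6 per group, given 10 mg/kg i.p. in 2% DMSO/saline vehicle 30 min before i.p. zymosan (500 µL of 2 mg/mL suspension). Peritoneal cavity washed with 3 ml PBS 30 min after zymosan; LTC4 measured in exudate. One-way ANOVA with Bonferroni test.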

Mus musculus [3] = test: Antiinflammatory activity in zymosan induced CD-1 mouse model of inflammation assessed as reduction in leukocyte recruitment in air pouch at 10 mg/kg, ip preincubated for 30 mins followed by zymosan challenge and measured after 4 hrs by trypan blue staining-based burker's chamber method; assay type: functional, organism-based; procedure, shortened: as §1

With CC(c1cc2ccccc2s1)N(O)C(N)=O (centres undefined) [ZILEUTON] the IC50 (Prostaglandin E synthase) was 2400 nM, the Activity (Mus musculus [1]) was “Active” and the Activity (Mus musculus [2]) was “Active”. For the same compound, the Activity (Mus musculus [3]) was “Active”.
